Laboratory results reported in ChEMBL document CHEMBL4831480, “Identification of First-in-Class Inhibitors of Kallikrein-Related Peptidase 6 That Promote Oligodendrocyte Differentiation” (J Med Chem, 2021).
The source made the active and inactive calls. No cut-off for these calls is given here.

Tests used:
[1] = target: T1, Kallikrein-13 (Homo sapiens) (UniProt Q9UKR3); assay: Inhibition of KLK13 (unknown origin) assessed as inhibition of release of AMC fluorescent product using H-VPR-AMC as substrate at 10 uM incubated for 30 mins by microplate reader relative to control
T1 sequence (whole entry): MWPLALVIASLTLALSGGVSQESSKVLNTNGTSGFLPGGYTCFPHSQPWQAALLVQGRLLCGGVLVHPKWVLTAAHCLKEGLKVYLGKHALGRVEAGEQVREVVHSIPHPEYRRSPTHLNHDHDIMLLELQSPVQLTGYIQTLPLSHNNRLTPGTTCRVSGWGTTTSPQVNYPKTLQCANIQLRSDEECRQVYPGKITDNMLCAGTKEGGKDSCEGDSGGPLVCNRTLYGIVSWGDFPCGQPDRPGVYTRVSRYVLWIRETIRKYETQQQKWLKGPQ

Caspase-2 (Homo sapiens) = target: T2, Caspase-2 (Homo sapiens) (UniProt P42575); assay: Inhibition of Caspase-2 (unknown origin) assessed as inhibition of release of AMC fluorescent product using Ac-VDVAD-AMC as substrate at 10 uM incubated for 30 mins by microplate reader relative to control
T2 sequence (whole entry): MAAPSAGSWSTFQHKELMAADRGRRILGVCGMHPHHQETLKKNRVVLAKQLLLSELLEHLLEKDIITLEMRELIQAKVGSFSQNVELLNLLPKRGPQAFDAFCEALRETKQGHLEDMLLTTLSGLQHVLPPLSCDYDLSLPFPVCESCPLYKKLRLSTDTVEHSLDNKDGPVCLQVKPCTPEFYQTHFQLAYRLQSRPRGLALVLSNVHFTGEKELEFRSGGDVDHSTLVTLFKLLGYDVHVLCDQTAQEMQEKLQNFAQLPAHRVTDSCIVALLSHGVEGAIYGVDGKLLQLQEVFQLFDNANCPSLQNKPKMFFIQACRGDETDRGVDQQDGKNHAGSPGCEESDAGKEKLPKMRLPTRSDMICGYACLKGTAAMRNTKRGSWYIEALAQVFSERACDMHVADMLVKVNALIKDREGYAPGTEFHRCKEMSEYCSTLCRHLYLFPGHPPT
Method in brief: (§1)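 Each inhibitor at 10 μM was preincubated 15 min at 37 °C with the protease at an optimized concentration in its own buffer. Reaction started with AMC substrate: Ac-VDVAD-AMC 25 μM (caspase-2), Ac-DEVD-AMC 10 μM (caspase-3), Ac-VEID-AMC 100 μM (caspase-6), Z-LR-AMC 50 μM (cathepsin L), Z-GGR-AMC 100 μM (tPA). Read for 30 min at 37 °C; % inhibition from initial rates versus DMSO; 3 independent experiments.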

Caspase-3 (Homo sapiens) = target: T3, Caspase-3 (Homo sapiens) (UniProt P42574); assay: Inhibition of Caspase-3 (unknown origin) assessed as inhibition of release of AMC fluorescent product using Ac-DEVD-AMC as substrate at 10 uM incubated for 30 mins by microplate reader relative to control; method in brief: as §1
T3 sequence (whole entry): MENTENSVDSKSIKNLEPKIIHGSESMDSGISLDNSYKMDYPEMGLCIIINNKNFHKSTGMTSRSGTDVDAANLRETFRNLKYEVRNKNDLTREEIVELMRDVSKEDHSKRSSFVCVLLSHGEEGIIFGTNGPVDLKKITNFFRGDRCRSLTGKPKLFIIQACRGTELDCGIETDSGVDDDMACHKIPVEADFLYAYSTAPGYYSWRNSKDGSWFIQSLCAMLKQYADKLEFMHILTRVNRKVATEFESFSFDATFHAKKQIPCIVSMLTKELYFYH

[2] = Cytotoxicity against Swiss mouse cortical cells assessed as cell viability at 50 uM incubated for 24 hrs by XTT assay; type: cell-based, Cortical neurone; conditions: mouse cortical cells (cortical neurones), read-out: Activity
Trypsin-3 (Homo sapiens) = target: T4, Trypsin-3 (Homo sapiens) (UniProt P35030); assay: Inhibition of Trypsin 3 (unknown origin) assessed as inhibition of release of AMC fluorescent product using […] as substrate at 10 uM incubated for 30 mins by microplate reader relative to control
T4 sequence (whole entry): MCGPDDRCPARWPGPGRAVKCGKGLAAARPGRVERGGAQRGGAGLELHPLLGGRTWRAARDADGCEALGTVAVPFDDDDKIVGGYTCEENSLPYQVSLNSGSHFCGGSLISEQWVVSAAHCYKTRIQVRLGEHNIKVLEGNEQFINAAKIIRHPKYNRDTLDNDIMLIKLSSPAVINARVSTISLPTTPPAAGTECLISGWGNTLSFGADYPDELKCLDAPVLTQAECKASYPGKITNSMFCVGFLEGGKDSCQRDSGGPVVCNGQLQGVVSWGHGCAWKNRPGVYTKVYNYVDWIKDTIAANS

Plasminogen = Plasminogen (Homo sapiens, UniProt P00747); assay: Competitive inhibition of plasmin (unknown origin) using Boc-QAR-AMC as substrate incubated for 30 mins by Dixon plot analysis
Chain of Plasminogen (P00747 97-580 limits assumed): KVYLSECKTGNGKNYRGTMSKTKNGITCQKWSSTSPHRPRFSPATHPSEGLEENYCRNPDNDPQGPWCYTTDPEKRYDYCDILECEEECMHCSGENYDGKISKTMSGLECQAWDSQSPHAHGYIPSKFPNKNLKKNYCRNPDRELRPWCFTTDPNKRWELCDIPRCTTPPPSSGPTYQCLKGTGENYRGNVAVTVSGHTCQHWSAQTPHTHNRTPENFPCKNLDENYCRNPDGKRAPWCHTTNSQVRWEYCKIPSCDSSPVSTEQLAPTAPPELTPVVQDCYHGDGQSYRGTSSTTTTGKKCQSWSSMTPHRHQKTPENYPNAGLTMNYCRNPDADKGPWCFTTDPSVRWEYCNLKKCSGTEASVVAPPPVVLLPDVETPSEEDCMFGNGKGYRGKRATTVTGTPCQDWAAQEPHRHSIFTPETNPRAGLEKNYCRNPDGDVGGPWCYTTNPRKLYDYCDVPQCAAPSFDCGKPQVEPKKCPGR
Chain of Plasminogen (P00747 581-810 limits assumed): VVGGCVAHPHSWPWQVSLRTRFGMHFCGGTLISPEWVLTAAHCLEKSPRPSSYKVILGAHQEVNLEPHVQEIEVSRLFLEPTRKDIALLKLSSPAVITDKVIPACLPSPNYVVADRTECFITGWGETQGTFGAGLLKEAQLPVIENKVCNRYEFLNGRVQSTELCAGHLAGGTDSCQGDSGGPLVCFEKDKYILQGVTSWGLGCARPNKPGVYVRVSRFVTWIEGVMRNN

Kallikrein-1 = Kallikrein-1 (Homo sapiens, UniProt P06870); assay: Competitive inhibition of KLK1 (unknown origin) assessed as release of AMC fluorescent product using H-PFR-AMC as substrate incubated for 30 mins by microplate reader
Chain of Kallikrein-1 (P06870 whole entry): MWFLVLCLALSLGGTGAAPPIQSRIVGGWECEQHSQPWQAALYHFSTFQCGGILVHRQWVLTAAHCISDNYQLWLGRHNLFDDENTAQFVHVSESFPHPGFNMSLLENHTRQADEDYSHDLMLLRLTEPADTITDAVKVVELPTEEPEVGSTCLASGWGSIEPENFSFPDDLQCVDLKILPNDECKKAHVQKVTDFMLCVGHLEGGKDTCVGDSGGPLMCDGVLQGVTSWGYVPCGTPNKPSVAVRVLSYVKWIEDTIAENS

[3] = Toxicity in human blood assessed as effect on activated partial thromboplastin time; type: tissue-based
[4] = Toxicity in human blood assessed as effect on prothrombin ratio; type: tissue-based
[5] = Permeability in human Caco-2 cells assessed as compound recovery; type: ADME, cell-based; conditions: read-out: Activity
[6] = Metabolic stability in human liver microsomes assessed as half life; type: ADME, Microsome
[7] = target: Voltage-gated inwardly rectifying potassium channel KCNH2 (Homo sapiens, UniProt Q12809); assay: Inhibition of human ERG
Chain of Voltage-gated inwardly rectifying potassium channel KCNH2 (Q12809 whole entry): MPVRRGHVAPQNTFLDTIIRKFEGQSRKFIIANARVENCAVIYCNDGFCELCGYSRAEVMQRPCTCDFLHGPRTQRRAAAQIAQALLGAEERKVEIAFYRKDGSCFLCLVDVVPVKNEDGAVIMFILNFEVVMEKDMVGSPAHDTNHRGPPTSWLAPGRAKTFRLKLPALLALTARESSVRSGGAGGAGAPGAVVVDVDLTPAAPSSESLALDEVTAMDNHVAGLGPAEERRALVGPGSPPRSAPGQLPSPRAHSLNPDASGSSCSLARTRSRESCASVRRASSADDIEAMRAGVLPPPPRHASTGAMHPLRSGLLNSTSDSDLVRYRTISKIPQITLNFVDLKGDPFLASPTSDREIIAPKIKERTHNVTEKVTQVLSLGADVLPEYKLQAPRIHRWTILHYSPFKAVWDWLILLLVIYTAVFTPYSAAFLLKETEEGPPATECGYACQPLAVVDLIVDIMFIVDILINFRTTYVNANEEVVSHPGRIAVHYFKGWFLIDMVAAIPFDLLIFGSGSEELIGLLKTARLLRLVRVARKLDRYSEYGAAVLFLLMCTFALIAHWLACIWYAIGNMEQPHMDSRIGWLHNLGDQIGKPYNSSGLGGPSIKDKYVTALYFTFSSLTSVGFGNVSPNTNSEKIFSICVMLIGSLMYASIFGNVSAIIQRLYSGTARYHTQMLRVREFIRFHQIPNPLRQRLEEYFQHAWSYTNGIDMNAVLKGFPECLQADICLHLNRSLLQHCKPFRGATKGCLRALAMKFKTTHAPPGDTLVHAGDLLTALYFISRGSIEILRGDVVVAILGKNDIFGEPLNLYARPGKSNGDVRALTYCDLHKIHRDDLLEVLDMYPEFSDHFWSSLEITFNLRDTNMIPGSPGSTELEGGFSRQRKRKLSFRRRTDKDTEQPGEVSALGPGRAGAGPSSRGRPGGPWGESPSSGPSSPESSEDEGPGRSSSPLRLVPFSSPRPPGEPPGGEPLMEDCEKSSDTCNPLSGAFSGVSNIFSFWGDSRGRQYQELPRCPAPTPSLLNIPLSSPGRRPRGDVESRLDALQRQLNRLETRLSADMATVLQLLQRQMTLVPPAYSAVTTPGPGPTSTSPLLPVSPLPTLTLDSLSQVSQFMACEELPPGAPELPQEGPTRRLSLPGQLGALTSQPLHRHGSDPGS

Microglia [8] = assay: Anti-inflammatory activity in new born Wistar rat brain microglia assessed as reduction in LPS-induced TNFalpha expression measured after 24 hrs by ELISA
Microglia [9] = assay: Anti-inflammatory activity in new born Wistar rat brain microglia assessed as reduction in LPS-induced IL-1beta expression measured after 24 hrs by ELISA
Kallikrein-6 [10] = target: T5, Kallikrein-6 (Homo sapiens, UniProt Q92876); assay: Inhibition of KLK6 (unknown origin) assessed as release of AMC fluorescent product using Boc-QAR-AMC as substrate incubated for 30 mins by microplate reader; conditions: read-out: IC50
Kallikrein-6 [11] = target: T5, Kallikrein-6; assay: Competitive inhibition of KLK6 (unknown origin) using Boc-QAR-AMC as substrate incubated for 30 mins by Dixon plot analysis
Prothrombin/thrombin = assay: Inhibition of Thrombin (unknown origin) assessed as inhibition of release of AMC fluorescent product using […] as substrate at 10 uM incubated for 30 mins by microplate reader relative to control; conditions: Homo sapiens
Cortical neurone = assay: Cytotoxicity against Swiss mouse cortical cells assessed as cell viability at 25 uM incubated for 24 hrs by XTT assay; type: cell-based
CG-4 = assay: Induction of oligodendrocyte differentiation in Sprague-Dawley rat CG-4 cells assessed as matured oligodendrocyte by measuring increase in mCherry positive cells at 2 uM measured after 4 days by fluorescence imaging analysis; type: functional, cell-based; conditions: time 4.0 day

Compound	inhibition [1]	inhibition (Caspase-2 (Homo sapiens))	inhibition (Caspase-3 (Homo sapiens))	viability at 24 h, 50 µM [2]	inhibition (Trypsin-3 (Homo sapiens))	Ki (Plasminogen)	Ki (Kallikrein-1)	Activity [3]	Activity [4]	recovery [5]	half-life [6]	Activity [7]	Activity (Microglia [8])	Activity (Microglia [9])	IC50 (Kallikrein-6 [10])	Ki (Kallikrein-6 [11])	inhibition (Prothrombin/thrombin)	Activity (Cortical neurone)	Activity (CG-4)
Cl.NCc1ccc(NC(=O)c2cc3ccccc3cc2O)cc1	19%	4%	5%	65%	36%	1300 nM	2400 nM	Non-Toxic	Non-Toxic	> 90%	> 2 h	Not Active	Active	Active	–	–	–	–	–
COc1ccc2c(O)c(C(=O)Nc3ccc(CN)cc3)ccc2c1	0%	14%	3%	–	32%	–	–	–	–	–	–	–	–	–	–	–	–	–	–
Cl.NCc1ccc(NC(=O)c2ccc3ccccc3c2O)cc1	2%	30%	10%	–	30%	1500 nM	–	–	–	–	–	–	–	–	6900 nM	2400 nM	5%	–	–
CC(C)(C)c1ccc(O)c(C(=O)Nc2ccc(CN)cc2)c1.Cl	5%	5%	11%	–	15%	–	–	–	–	–	–	–	–	–	–	4300 nM	2%	Toxic	Active
Cc1ccc2ccc(C(=O)Nc3ccc(CN)cc3)c(O)c2c1	12%	8%	10%	–	21%	–	–	–	–	–	–	–	–	–	–	–	6%	–	–
CC(C)c1ccc(C(=O)Nc2ccc(CN)cc2)c(O)c1	15%	15%	13%	–	73%	–	–	–	–	–	–	–	–	–	3630 nM	1500 nM	32%	–	–
Cc1ccc(C(=O)Nc2ccc(CN)cc2)c(O)c1.Cl	10%	0%	0%	65%	20%	–	–	Non-Toxic	Non-Toxic	> 90%	> 2 h	Not Active	inactive	inactive	2370 nM	2000 nM	0%	–	–
